Assay outcomes: PubChem, several laboratories
Mdm2 MdmX PPI = inhibitors of human Mdm2/MdmX interaction | 330,000 compounds, 3% hits | inhibition, % at 8 µM | O15151+Q00987 | SaOS-2 split-luciferase Mdm2/MdmX complementation, luminescence;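 active = inhibition of at least 50% at 8 µM in the primary screen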
CHOP UPR activ = apoptotic UPR (CHOP) activation; CHO-CHOP luciferase reporter, luminescence; percent of tunicamycin response over DMSO baseline; activation, % at 10 µM; 330,000 compounds, 0.34% hits;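 active = at 10 µM dose, activation of 40% or more, normalized to positive control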;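 note: 100% = tunicamycin at 10 µg/mL and 0% = DMSO alone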
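Dosing – one dose, 10 µM in 0.5% DMSO · System – CHO-CHOP cells, stable luciferase reporter of PERK-eIF2a-CHOP signalling · Input – 500 cells/well · Control set – tunicamycin 10 µg/mL final as positive, DMSO-only wells as negative · Timing – 6 h compound treatment, 37 °C · Measure – % activation vs tunicamycin · Technique – luminescence read with Steady-Glo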
ABHD5-PLIN5 inh = ABHD5-PLIN5 protein interaction inhibition | Q00G26+Q8WTS1 | AID 602281 | 360,000 compounds, 0.78% hits | inhibition, % at 4 µM | Split G. princeps luciferase complementation, luminescence, 4 h;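 active = inhibition above the mean inhibition across every tested compound plus 3 SD, cut at about 22% in these data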;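 note: 0% = DMSO only wells and the 100% control is not disclosed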
Target sequence (Q00G26 whole entry, looked up): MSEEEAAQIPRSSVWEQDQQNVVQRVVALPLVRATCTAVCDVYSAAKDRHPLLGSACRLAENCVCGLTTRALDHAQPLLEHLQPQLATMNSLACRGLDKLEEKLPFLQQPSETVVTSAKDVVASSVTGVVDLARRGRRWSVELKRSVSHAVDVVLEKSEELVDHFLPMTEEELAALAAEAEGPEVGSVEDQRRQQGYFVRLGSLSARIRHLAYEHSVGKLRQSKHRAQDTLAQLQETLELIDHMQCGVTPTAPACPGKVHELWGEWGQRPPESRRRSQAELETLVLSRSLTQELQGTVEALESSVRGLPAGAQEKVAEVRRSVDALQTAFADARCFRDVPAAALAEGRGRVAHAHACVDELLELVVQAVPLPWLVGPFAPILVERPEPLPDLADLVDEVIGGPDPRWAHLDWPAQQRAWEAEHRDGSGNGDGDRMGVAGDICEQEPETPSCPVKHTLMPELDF
Target sequence (Q8WTS1 whole entry, looked up): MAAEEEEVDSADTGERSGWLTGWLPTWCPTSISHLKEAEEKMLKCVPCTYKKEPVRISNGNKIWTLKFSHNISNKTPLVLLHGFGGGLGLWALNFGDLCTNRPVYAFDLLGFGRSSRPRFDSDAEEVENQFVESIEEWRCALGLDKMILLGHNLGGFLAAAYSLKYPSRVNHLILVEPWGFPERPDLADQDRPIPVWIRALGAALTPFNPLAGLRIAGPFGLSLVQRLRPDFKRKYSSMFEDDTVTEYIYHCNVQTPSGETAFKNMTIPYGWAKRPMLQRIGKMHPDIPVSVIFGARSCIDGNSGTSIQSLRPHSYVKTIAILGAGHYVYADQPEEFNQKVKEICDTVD
Exocytosis inh = blocks lytic granule exocytosis | AID 651702 | 360,000 compounds, 0.66% hits | TALL-104 LAMP-1 surface exposure, flow cytometry; cells stimulated with thapsigargin and PMA | inhibition, % at 10 µM;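 active = inhibition above about 55%, limit read from the data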
XBP1 UPR activ = activators of adaptive arm of unfolded protein response (XBP1); CHO-XBP1 luciferase reporter, IRE1-XBP1 UPR activation, luminescence; percent of tunicamycin response, DMSO as zero; activation, % at 20 µM; 330,000 compounds, 0.33% hits; AID 463104;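 active = versus positive control, 20 µM dose yields 30% or more activation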;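 note: 100% = tunicamycin at 10 µg/mL and 0% = DMSO only wells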
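Test system: CHO-XBP1 luciferase reporter cells | Buffer or medium: Serum-containing F12 medium, 10% FBS | Schedule: 6 h compound exposure at 37 °C, 5% CO2 | Detection: Steady-Glo luciferase glow luminescence, 10 min after reagent addition | Read-out basis: Activation, % of tunicamycin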
Mdm2 MdmX conf = human Mdm2/MdmX binding inhibition, confirmed; inhibition, % at 8 µM; luminescent assay; shares compounds with Mdm2 MdmX PPI; 10,000 compounds, 55% hits; in the data active = inhibition above about 40%
FLuc counter = inhibits full-length luciferase, flagging false Mdm2/MdmX hits | shares compounds with Mdm2 MdmX PPI | SaOS-2 full-length luciferase counterscreen, luminescence | inhibition, % at 8 µM | 6,200 compounds, 77% hits;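 active = mean inhibition at 8 µM reaching about 37%, which flags the compound as non-specific, limit read from the data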;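 note: p53-null SaOS-2 cells with luciferase driven by a doxycycline-inducible promoter; compound on cells about two nights before reading with doxycycline added after day one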
* = called active by the depositor; . = not tested or not shown. Most compounds without a hit are left out; they make up all but 4% or so of the library.

SMILES | Mdm2 MdmX PPI | CHOP UPR activ | ABHD5-PLIN5 inh | Exocytosis inh | XBP1 UPR activ | Mdm2 MdmX conf | FLuc counter
Cc1nc2ccccc2c(=O)n1CCN1CCOCC1 | -3.2 | 0.3 | -0.2 | -5.4 | -2.0 | . | .
Cc1ccc(Cn2ccc(NC(=O)c3cc(-c4ccc(F)cc4)on3)n2)cc1 | 7.7 | -0.4 | 9.6 | -0.2 | -1.4 | . | .
Cc1cc(OCC(=O)NCc2ccccn2)c2c(C)c(C)c(=O)oc2c1 | 23.3 | -0.3 | 9.1 | 1.2 | -4.4 | . | .
O=C(CC12CC3CC(CC(C3)C1)C2)NC(=S)NCc1ccco1 | 63.5* | 0.0 | -14.0 | 1.3 | 2.9 | 27.6 | .
FC(F)(F)c1nc(-c2cccs2)ncc1-c1nnnn1-c1ccc(Cl)cc1 | 69.4* | 9.2 | -5.3 | -3.1 | -0.9 | 35.6 | .
O=C(CCl)NC1CCCc2ccccc21 (stereo not given) | 58.1* | -1.9 | 3.9 | 0.1 | -3.1 | 20.4 | .
O=C(CN1CCCc2ccccc21)N/N=C/c1ccccc1O | 77.1* | -0.6 | -6.2 | -0.7 | -2.3 | 63.1* | 19.3
Cc1cc2cc(CCNC(=O)C3c4ccccc4Oc4ccccc43)c(=O)[nH]c2cc1C | 62.7* | 3.9 | . | . | 6.9 | 14.4 | .
Cc1ccccc1C(=O)Nc1cccc(NC(=O)Cn2cnc3c(=O)n(C)c(=O)n(C)c32)c1 | 51.4* | 0.8 | 0.5 | -3.0 | -1.2 | 34.0 | .
Cc1c(Cl)cccc1NC(=O)CCC(=O)c1cccs1 | 4.4 | 3.1 | 1.5 | -8.3 | -2.5 | . | .
CCn1c(C)cc(O)c(C(=O)Nc2cccc(Cl)c2)c1=O | 34.1 | 7.4 | -1.7 | 6.0 | 3.0 | . | .
COC(=O)c1[nH]c2ccc(Br)cc2c1NC(=O)CN1CCCc2ccccc21 | 53.4* | 0.1 | 3.9 | 0.9 | -0.4 | 26.1 | .
CCOc1cccc(/C=N/NC(=O)c2ccc3c(c2)OCCO3)c1O | 56.0* | 4.6 | -4.0 | -1.8 | 3.2 | 43.0* | 45.3*
COc1ccc(C2c3[nH]c4ccccc4c3CCN2C(=O)c2ccc(=O)n(C)n2)c(F)c1 (stereo not given) | -10.7 | 1.1 | 1.4 | -1.3 | 1.0 | . | .
CCN(CC)c1ccc(C2C(C(=O)OCCOC)=C(C)NC3=C2C(=O)CCC3)cc1 (stereo not given) | 7.3 | 0.8 | -3.8 | 4.4 | -4.9 | . | .
Cc1cccc(-n2cc(-c3ccccc3)c3c(N4CCOCC4)ncnc32)c1 | 66.7* | -0.1 | 3.4 | 0.9 | 3.3 | 55.4* | 71.7*
CC(C)C(=O)c1cn(CC(=O)NCC2CCCO2)c2ccccc12 (stereo not given) | 6.7 | 1.0 | 1.2 | -1.4 | -1.5 | . | .
COc1ccc(OC)c(-c2csc(NC(=O)Cn3[nH]c(=O)c4ccccc4c3=O)n2)c1 | 66.6* | 0.3 | -10.2 | 1.0 | -1.0 | 83.4* | 49.6*
COc1ccc(-c2nc(NC(=O)c3ccccc3)sc2-c2ccc([N+](=O)[O-])cc2)cc1 | 64.0* | -1.5 | 3.8 | 2.3 | 2.8 | 10.5 | .
COc1cccc(CNC(=O)CNC(=S)N(Cc2ccccc2)Cc2ccccc2F)c1 | . | . | -5.1 | 0.3 | . | . | .
Nc1cc2c(cc1C(=O)c1cccc(Br)c1)OCCO2 | 29.9 | -0.5 | 4.1 | 0.3 | 6.2 | . | .
O=C(C=Cc1ccc(Cl)s1)c1ccc(Cl)s1 | . | . | 21.1 | 0.3 | . | . | .
N#Cc1ccc(-c2csc(NNC(=O)c3ccc(Br)cc3)n2)cc1 | 77.2* | 0.2 | -16.9 | 0.2 | -1.4 | 58.8* | 10.1
COc1ccc(NC(=O)CCS(=O)(=O)c2ccc(Cl)cc2)cc1 | -37.5 | 1.4 | 9.5 | 0.9 | -0.8 | . | .
CC(=O)Oc1ccc(C2OC(=O)c3ccccc3N2C(C)=O)cc1 (stereo not given) | -6.3 | 2.8 | 1.4 | -2.4 | -0.5 | . | .
SMILES | Mdm2 MdmX PPI | CHOP UPR activ | ABHD5-PLIN5 inh | Exocytosis inh | XBP1 UPR activ | Mdm2 MdmX conf | FLuc counter
CC(C)(C)c1ccc(Cn2c(=O)cnc3ccccc32)cc1 | 71.5* | -6.2 | -2.2 | -5.3 | -9.5 | 77.3* | 25.9
COc1ccc(NC(=S)NC(NC(=O)c2cccc(Cl)c2)C(Cl)(Cl)Cl)c([N+](=O)[O-])c1 (stereo not given) | 86.9* | 15.8 | -19.2 | 1.1 | 4.2 | 72.3* | 57.2*
COc1cccc(/C=C(/C(=O)OCC(=O)NC2CCCCCCC2)c2ccccc2)c1 | 19.3 | -1.9 | -1.9 | 1.9 | -0.1 | . | .
Cc1cc(C)cc(OCC(=O)Nc2nc(-c3cccnc3)cs2)c1 | 78.0* | -0.2 | -2.1 | -3.0 | -4.8 | 31.4 | .
O=C(CSc1nnnn1-c1ccccc1)NCC1(N2CCCCC2)CCCCC1 | -1.5 | -2.3 | 4.2 | -1.0 | -0.1 | . | .
COc1cc2c(c(OC)c1OC)-c1ccc(NC(=O)c3ccc(F)cc3)c(=O)cc1[C@@H](NC(C)=O)CC2 | 61.7* | -1.0 | 9.8 | -6.7 | 8.8 | 52.0* | 78.0*
Cc1cccc(C)c1NC(=S)N=Nc1c(O)n(C)c2ccc(S(=O)(=O)N3CCOCC3)cc12 | 63.8* | 22.2 | -2.7 | -0.8 | -0.4 | 30.5 | .
Cc1ccc(OCCNC(=O)C2CCCCC2)cc1 | -3.2 | 2.6 | 0.0 | 2.5 | 1.3 | . | .
CCn1nc(C)c(NC(=O)CC23CC4CC(CC(C4)C2)C3)c1C | 5.1 | 4.1 | -3.0 | -0.5 | -3.2 | . | .
Cc1noc(C)c1S(=O)(=O)N(CCc1ccccc1)Cc1ccccc1 | -8.8 | 0.1 | 0.2 | 0.7 | -0.4 | . | .
COc1ccc(N(C(=O)Cn2nnc(-c3ccc(Cl)cc3)n2)C(C(=O)NCC2CCCO2)c2ccc(C)cc2)cc1 (stereo not given) | 43.9 | 5.4 | -6.3 | 1.0 | 3.4 | . | .
Cc1nn(-c2ccccc2)c(C)c1/C=N/NC(=O)c1cc(-c2ccc(Cl)s2)[nH]n1 | 56.0* | -1.0 | 4.0 | 7.6 | 19.9 | 58.9* | 49.4*
NS(=O)(=O)c1cc(C(=O)NCCc2ccccn2)ccc1Cl | 12.3 | -0.1 | 14.0 | -3.3 | 0.1 | . | .
Cc1cc(=O)[nH]c(N/N=C/c2ccc(Br)s2)n1 | -15.0 | 3.5 | -5.3 | -2.8 | -4.0 | . | .
Cc1cccc(NC(=S)N/N=C/c2ccc([N+](=O)[O-])s2)c1 | 67.1* | 18.5 | -8.7 | 1.7 | 7.7 | 18.2 | .
O=C(CCS(=O)(=O)c1ccc(Cl)cc1)Nc1nc(-c2cccnc2)cs1 | 70.4* | 1.1 | 1.3 | -2.9 | -2.2 | 31.8 | 71.9*
